Laboratory results taken from ChEMBL document CHEMBL1128440 (J Med Chem, 1995).
Several values for one entry are separate records, joined by “and”; a condition that tells them apart may be missing. Equal entries are not always repeated.

Key:
[1] = Partition coefficient (logP); format: physicochemical; conditions: octanol/water
How it was run: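 log P(o/w) (octanol/water) estimated by a reversed-phase HPLC method.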

[2] = molecular target: T1, Progesterone receptor (Homo sapiens) (UniProt P06401); assay: Nonspecific binding affinity against progesterone receptor was estimated relative to compound R5020
T1 sequence (whole entry): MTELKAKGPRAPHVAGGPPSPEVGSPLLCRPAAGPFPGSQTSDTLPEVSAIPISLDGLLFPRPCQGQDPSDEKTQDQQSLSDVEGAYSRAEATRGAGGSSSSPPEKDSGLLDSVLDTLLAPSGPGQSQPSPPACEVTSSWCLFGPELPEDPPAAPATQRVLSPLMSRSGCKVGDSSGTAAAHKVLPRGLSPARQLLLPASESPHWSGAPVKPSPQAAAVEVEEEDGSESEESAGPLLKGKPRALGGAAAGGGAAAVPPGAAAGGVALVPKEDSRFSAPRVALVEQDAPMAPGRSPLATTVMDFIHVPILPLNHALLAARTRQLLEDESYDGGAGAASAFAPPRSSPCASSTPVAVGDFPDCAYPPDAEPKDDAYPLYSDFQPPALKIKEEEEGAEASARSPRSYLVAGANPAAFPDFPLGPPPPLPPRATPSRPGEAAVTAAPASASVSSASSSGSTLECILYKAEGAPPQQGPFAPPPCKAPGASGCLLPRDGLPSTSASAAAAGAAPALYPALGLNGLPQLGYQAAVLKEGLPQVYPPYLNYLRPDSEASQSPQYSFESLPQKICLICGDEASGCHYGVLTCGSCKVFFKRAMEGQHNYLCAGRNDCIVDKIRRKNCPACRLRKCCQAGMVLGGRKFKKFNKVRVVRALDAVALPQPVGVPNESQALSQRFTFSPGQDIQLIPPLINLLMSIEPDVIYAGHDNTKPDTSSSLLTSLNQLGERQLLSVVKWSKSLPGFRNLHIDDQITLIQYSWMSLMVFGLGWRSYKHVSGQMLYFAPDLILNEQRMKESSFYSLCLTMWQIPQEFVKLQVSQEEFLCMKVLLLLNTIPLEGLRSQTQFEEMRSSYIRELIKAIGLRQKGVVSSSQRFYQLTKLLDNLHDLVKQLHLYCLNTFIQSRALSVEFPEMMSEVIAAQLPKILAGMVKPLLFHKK

[3] = molecular target: T1, Progesterone receptor (Homo sapiens); assay: Binding selectivity index as the ratio of RBA value to that of NSB value.
How it was run: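 BSI calculated as the ratio of RBA to NSB.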

[4] = molecular target: T1, Progesterone receptor (Homo sapiens); assay: Relative binding affinity against progesterone receptor at 0 degree Celsius determined in a competitive radiometric binding assay (R5020=100%).
How it was run: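 Competitive radiometric binding at 0 °C against tritium-labeled R5020 as the standard (RBA = 100). Values are the average of two experiments.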

| SMILES | logP [1] | logP ([1]; read-out: logP) | NSB [2] | BSI [3] | RBA [4] |
| --- | --- | --- | --- | --- | --- |
| CC(=O)[C@@]12OC(c3ccco3)O[C@@H]1CC1C3CCC4=CC(=O)CC[C@]4(C)C3CC[C@@]12C (stereo not given in full) | 4.76 | 4.56 | 1.69 and 2.08 | – | – |
| CC(=O)[C@H]1CC[C@H]2[C@@H]3CCC4=CC(=O)CC[C@]4(C)[C@H]3CC[C@]12C | – | – | 0.83 | 16 | 13 |
| CC1(c2ccc(F)cc2)O[C@@H]2CC3C4CCC5=CC(=O)CC[C@@H]5C4CC[C@]3(C)[C@]2(C(=O)CF)O1 (stereo not given in full) | – | 5.48 | 4.36 | 65 | 282 |
| CC(=O)[C@@]12OC(C)(c3ccco3)O[C@@H]1CC1C3CCC4=CC(=O)CC[C@]4(C)C3CC[C@@]12C (stereo not given in full) | 5.03 | 4.76 | 2.08 and 2.74 | 2 and < 1 | – |
| C[C@]12CCC3C(CCC4=CC(=O)CC[C@@H]43)C1C[C@H]1OC(c3ccco3)O[C@]12C(=O)CO (stereo not given in full) | 3.78 | 4.01 | 0.96 and 0.76 | – | – |
| CC1(c2ccco2)O[C@@H]2CC3C4CCC5=CC(=O)CC[C@@H]5C4CC[C@]3(C)[C@]2(C(=O)CO)O1 (stereo not given in full) | 3.9 | 4.23 | 1.2 and 0.86 | – | – |
